Results reported in ChEMBL document CHEMBL1145895, “A new generation of N-aryl-N'-(1-alkyl-2-chloroethyl)ureas as microtubule disrupters: synthesis, antiproliferative activity, and beta-tubulin alkylation kinetics” (J Med Chem, 2003).

Assays:
Assay type in all cases: functional, cell-based
K562 = experiment: In vitro cytotoxic activity required to inhibit human chronic myelogenous leukemia K-562 cell line
In short: (§1)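 Alamar Blue viability assay. (1-5) × 10³ cells were seeded in RPMI 1640 with 10% bovine calf serum and preincubated 24 h. Increasing drug concentrations from DMSO stocks were added (final DMSO 0.5%) and cells incubated 72 h at 37 °C. Fluorescence read at ex 485/em 590 nm. IC50 is the dose inhibiting growth by 50%, mean of at least three independent determinations.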

B16 = experiment: In vitro cytotoxic activity required to inhibit murine melanoma B16 cell line; conditions: Mus musculus; in short: as §1
L1210 = experiment: In vitro cytotoxic activity required to inhibit murine lymphocytotic leukemia L1210 cell line; conditions: Mus musculus; in short: as §1
MCF7 = experiment: In vitro cytotoxic activity required to inhibit human estrogen-sensitive breast adenocarcinoma MCF-7 cell line; in short: as §1
T-24 = experiment: In vitro cytotoxic activity required to inhibit human bladder carcinoma T24 cell line; in short: as §1
HT-29 = experiment: In vitro cytotoxic activity required to inhibit human colon adenocarcinoma HT-29 cell line; in short: as §1
CHO-TAX 5-6 = experiment: Cytotoxic activity on paclitaxel-resistant CHO-TAX 5-6 cell line expressing mutated tubulin; conditions: Cricetulus griseus; in short: as §1
CHO-VV 3-2 = experiment: Cytotoxic activity on colchicine-resistant CHO-VV 3-2 cell line expressing mutated tubulin; conditions: Cricetulus griseus; in short: as §1
CHO = experiment: Cytotoxic activity on wild type CHO10001 cell line expressing mutated tubulin; conditions: Cricetulus griseus; in short: as §1

Structure (SMILES) | IC50 (K562) [µM] | IC50 (B16) [µM] | IC50 (L1210) [µM] | IC50 (MCF7) [µM] | IC50 (T-24) [µM] | IC50 (HT-29) [µM] | IC50 (CHO-TAX 5-6) [µM] | IC50 (CHO-VV 3-2) [µM] | IC50 (CHO) [µM]
C[C@@H](CCl)NC(=O)Nc1ccc2c(c1)Cc1ccccc1-2 | 19 | 30 | 17 | 29 | 27 | 28 | – | – | –
CC(C)c1ccc(NC(=O)N[C@H](C)CCl)cc1 | 0.9 | 2.3 | 0.9 | 2.9 | 1.9 | 1 | – | – | –
C[C@H](CCl)NC(=O)Nc1ccc2ccccc2c1 | 2.3 | 4.5 | 1.7 | 6 | 4 | 2.3 | – | – | –
O=C(NCCCl)Nc1ccc(I)cc1 | 6.2 | 16 | 3.6 | 23 | 12 | 6 | 6.1 | 23 | 15
CC(C)c1ccc(NC(=O)NCCCl)cc1 | 1.9 | 4.7 | 2 | 4.7 | 3.6 | 2.3 | – | – | –
C[C@@H](CCl)NC(=O)Nc1ccc2ccccc2c1 | 63 | > 100 | 20 | > 100 | 71 | 86 | – | – | –
CC[C@H](CCl)NC(=O)Nc1ccc(I)cc1 | 31 | 49 | 87 | 52 | 46 | 34 | – | – | –
C[C@@H](CCl)NC(=O)Nc1ccc(I)cc1 | 43 | 93 | 47 | 93 | 59 | 76 | 54 | 51 | 58
CCC(C)c1ccc(NC(=O)N[C@@H](CC)CCl)cc1 (some centres undefined) | 27 | 27 | 12 | 51 | 38 | 28 | – | – | –
CC[C@@H](CCl)NC(=O)Nc1ccc(C(C)C)cc1 | 28 | 46 | 24 | 72 | 57 | 51 | – | – | –
CC[C@H](CCl)NC(=O)Nc1ccc(C(C)(C)C)cc1 | 28 | 27 | 17 | 52 | 28 | 25 | – | – | –
CCC(C)c1ccc(NC(=O)N[C@@H](C)CCl)cc1 (some centres undefined) | 34 | 33 | 18 | 63 | 35 | 39 | – | – | –
C[C@H](CCl)NC(=O)Nc1ccc2c(c1)Cc1ccccc1-2 | 5.1 | 9.3 | 4.2 | 10 | 7.4 | 6.6 | – | – | –
C[C@H](CCl)NC(=O)Nc1ccc2c(c1)CCC2 | 5 | 11 | 4.2 | 11 | 7.4 | 6.4 | – | – | –
CCC(C)c1ccc(NC(=O)N[C@H](C)CCl)cc1 (some centres undefined) | 2 | 4.2 | 1.7 | 4.8 | 3.4 | 1.9 | – | – | –
O=C(NCCCl)Nc1ccc2ccccc2c1 | 2.5 | 6.3 | 2.9 | 7.3 | – | 2.6 | – | – | –
CC[C@H](CCl)NC(=O)Nc1ccc(C(C)C)cc1 | 19 | 33 | 14 | 55 | 32 | 28 | – | – | –
C[C@@H](CCl)NC(=O)Nc1ccc(C(C)(C)C)cc1 | 47 | 35 | 12 | 84 | 41 | 48 | 53 | 53 | 56
CC(C)(C)c1ccc(NC(=O)NCCCl)cc1 | 3.6 | 8 | 3.3 | 11 | 6.3 | 4 | 3.1 | 13 | 7.6
CC[C@@H](CCl)NC(=O)Nc1ccc(I)cc1 | 63 | 89 | 90 | 80 | 67 | 79 | – | – | –
CCC(C)c1ccc(NC(=O)N[C@H](CC)CCl)cc1 (some centres undefined) | 19 | 20 | 11 | 38 | 28 | 20 | – | – | –
CC[C@@H](CCl)NC(=O)Nc1ccc(C(C)(C)C)cc1 | 26 | 27 | 17 | 60 | 29 | 24 | – | – | –
C[C@H](CCl)NC(=O)Nc1ccc(C(C)(C)C)cc1 | 3.8 | 8.5 | 3.4 | 10 | 7 | 3.9 | 3.6 | 15 | 8.1
CCC(C)c1ccc(NC(=O)NCCCl)cc1 (centres undefined) | 2 | 5 | 2 | 5.2 | 3.7 | 1.8 | – | – | –
C[C@H](CCl)NC(=O)Nc1ccc(I)cc1 | 1 | 2.1 | 0.8 | 3.2 | 1.8 | 1.3 | 0.7 | 4.7 | 2.3
CC(C)c1ccc(NC(=O)N[C@@H](C)CCl)cc1 | 33 | 46 | 28 | > 100 | 54 | 65 | – | – | –
C[C@@H](CCl)NC(=O)Nc1ccc2c(c1)CCC2 | 91 | > 100 | 41 | > 100 | 92 | > 100 | – | – | –
